Active and inactive are the calls of the source. The calls are words filed in the database; no cut-off is given here.
What was measured:
HEL [1] = test: Induction of apoptosis in human HEL cells at 10 uM after 48 hrs by annexinV-propidium iodide staining-based flow cytometric analysis; assay type: functional, cell-based
How it was run: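 HEL cells were exposed to 10 μM of each compound for 48 h, then stained with Annexin V and propidium iodide and analyzed by flow cytometry. Early apoptosis was scored as Annexin V-positive, PI-negative. Data come from two independent experiments, each in triplicate.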

Bone marrow cell [2] = test: Anticolonegic activity in mouse bone marrow cells expressing Jak2 V617F mutation assessed as decrease in number of erythroid burst forming units at 25 uM after 24 hrs and measured on day 6; assay type: functional, cell-based
How it was run: (§1)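 Bone marrow cells taken from 6-month-old Jak2-V617F transgenic mice were incubated ex vivo in medium containing 25 μM of each compound for 0, 12 or 24 h. Cells were then washed, plated in methylcellulose (semi-solid) medium and cultured for 6 further days. BFU-E and CFU-GM colonies were counted. Each condition was run in duplicate and compared with the 0 h condition.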

HEL [3] = test: Cell cycle arrest in human HEL cells assessed as decrease in cyclin A expression at 25 uM after 24 hrs by Western blot analysis; assay type: functional, cell-based
How it was run: (§2)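 HEL cells were exposed to 25 μM of each compound for 24 h. Lysates were immunoblotted for cyclin A, cyclin B1 and CDK1, with β-actin as the loading control. Two independent experiments were run.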

HEL [4] = test: Induction of apoptosis in human HEL cells assessed as cleavage of caspase-3 at 25 uM after 24 hrs by Western blot analysis; assay type: functional, cell-based
How it was run: (§3)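 HEL cells were exposed to 25 μM of each compound for 24 h. Cleavage of PARP, caspase-3, Bid and Bim was assessed by Western blot. Two experiments were run for each blot.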

HEL [5] = test: Cell cycle arrest in human HEL cells assessed as decrease in cell population at G1 phase at 10 uM after 24 hrs by flow cytometric analysis; assay type: functional, cell-based
How it was run: (§4)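 HEL cells were exposed to 10 μM of each compound for 24 h. DNA content was then analyzed by flow cytometry. Data come from two experiments, each measured in triplicate.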

HEL [6] = test: Growth inhibition of human HEL cells expressing Jak2 V617F mutation at 0.03 to 30 uM after 72 hrs by trypan blue exclusion B assay; assay type: functional, cell-based
How it was run: (§5)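 HEL cells were incubated with graded compound concentrations for 72 h. Viability was determined by trypan blue exclusion.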

[7] = target: Tyrosine-protein kinase JAK2 (Homo sapiens) (UniProt O60674); test: Jak2-mediated GST-STAT1 phosphorylation at 2.5 uM after 30 mins by Western blot analysis as % of control
Bone marrow cell [8] = test: Anticolonegic activity in mouse bone marrow cells expressing Jak2 V617F mutation assessed as decrease in number of granulocyte/macrophage colony forming units at 25 uM after 12 hrs and measured on day 6; assay type: functional, cell-based; how it was run: as §1
[9] = target: Tyrosine-protein kinase JAK2 (Homo sapiens) (UniProt O60674); test: Jak2 autophosphorylation at 2.5 uM after 30 mins by Western blot analysis as % of control
HEL [10] = test: Cell cycle arrest in human HEL cells assessed as effect on CDK1 expression at 25 uM after 24 hrs by Western blot analysis; assay type: functional, cell-based; how it was run: as §2
Bone marrow cell [11] = test: Anticolonegic activity in mouse bone marrow cells expressing Jak2 V617F mutation assessed as decrease in number of granulocyte/macrophage colony forming units at 25 uM after 24 hrs and measured on day 6; assay type: functional, cell-based; how it was run: as §1
HEL [12] = test: Induction of apoptosis in human HEL cells assessed as cleavage of PARP at 25 uM after 24 hrs by Western blot analysis; assay type: functional, cell-based; how it was run: as §3
HEL [13] = test: Cell cycle arrest in human HEL cells assessed as increase in cell population at G2 phase at 10 uM after 24 hrs by flow cytometric analysis; assay type: functional, cell-based; how it was run: as §4
HEL [14] = test: Cell cycle arrest in human HEL cells assessed as effect on cyclin B1 expression at 25 uM after 24 hrs by Western blot analysis; assay type: functional, cell-based; how it was run: as §2
Bone marrow cell [15] = test: Anticolonegic activity in mouse bone marrow cells expressing Jak2 V617F mutation assessed as decrease in number of erythroid burst forming units at 25 uM after 12 hrs and measured on day 6; assay type: functional, cell-based; how it was run: as §1
HEL [16] = test: Cell cycle arrest in human HEL cells assessed as accumulation at G2/M phase at 10 uM after 24 hrs by flow cytometric analysis; assay type: functional, cell-based; how it was run: as §4
BaF3 [17] = test: Growth inhibition of mouse BAF3 cells expressing Jak2 V617 mutation at 30 uM after 72 hrs by MTS assay; assay type: functional, cell-based
How it was run: (§6)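 Ba/F3 cells expressing EpoR and Jak2-V617F were incubated with graded compound concentrations for 72 h. Viability was read by MTS assay. Data come from two independent experiments, each in triplicate.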

HEL [18] = test: Induction of apoptosis in human HEL cells assessed as cleavage of Bim at 25 uM after 24 hrs by Western blot analysis; assay type: functional, cell-based; how it was run: as §3
BaF3 [19] = test: Growth inhibition of mouse BAF3 cells expressing Jak2 […] mutation after 72 hrs by MTS assay; assay type: functional, cell-based; how it was run: as §6
HEL [20] = test: Growth inhibition of human HEL cells expressing Jak2 V617F mutation at 0.03 to 30 uM at 24 to 72 hrs by trypan blue exclusion B assay; assay type: functional, cell-based
HEL [21] = test: Growth inhibition of human HEL cells expressing Jak2 V617F mutation after 72 hrs by trypan blue exclusion B assay; assay type: functional, cell-based; how it was run: as §5
BaF3 [22] = test: Growth inhibition of mouse BAF3 cells expressing Jak2 V617 mutation at 0.03 to 30 uM by MTS assay; assay type: functional, cell-based; conditions: TDE = time-dependent effect; how it was run: as §6
HEL [23] = test: Induction of apoptosis in human HEL cells assessed as cleavage of Bid at 25 uM after 24 hrs by Western blot analysis; assay type: functional, cell-based; how it was run: as §3
HEL [24] = test: Growth inhibition of human HEL cells expressing Jak2 V617F mutation at 0.85 uM after 72 hrs by trypan blue exclusion B assay; assay type: functional; conditions: read-out: GI; how it was run: as §5
[25] = target: Tyrosine-protein kinase JAK2 (Homo sapiens) (UniProt O60674); test: Inhibition of Jak2-mediated STAT5 phosphorylation at Try694 in human HEL cells at 25 uM after 24 hrs by Western blot analysis; assay type: cell-based
How it was run: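 HEL cells were exposed to 25 μM of each compound for 24 h. Lysates were immunoprecipitated for STAT5 and phospho-STAT5 was detected by Western blot. Densitometry expressed phospho-STAT5 as percent of total, normalized to the DMSO control; n = 4.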

HEL [26] = test: Growth inhibition of human HEL cells expressing Jak2 V617F mutation at 0.03 to 30 uM by trypan blue exclusion B assay; assay type: functional, cell-based; conditions: TDE = time-dependent effect

Sequence of Tyrosine-protein kinase JAK2 (Homo sapiens) (O60674 whole entry): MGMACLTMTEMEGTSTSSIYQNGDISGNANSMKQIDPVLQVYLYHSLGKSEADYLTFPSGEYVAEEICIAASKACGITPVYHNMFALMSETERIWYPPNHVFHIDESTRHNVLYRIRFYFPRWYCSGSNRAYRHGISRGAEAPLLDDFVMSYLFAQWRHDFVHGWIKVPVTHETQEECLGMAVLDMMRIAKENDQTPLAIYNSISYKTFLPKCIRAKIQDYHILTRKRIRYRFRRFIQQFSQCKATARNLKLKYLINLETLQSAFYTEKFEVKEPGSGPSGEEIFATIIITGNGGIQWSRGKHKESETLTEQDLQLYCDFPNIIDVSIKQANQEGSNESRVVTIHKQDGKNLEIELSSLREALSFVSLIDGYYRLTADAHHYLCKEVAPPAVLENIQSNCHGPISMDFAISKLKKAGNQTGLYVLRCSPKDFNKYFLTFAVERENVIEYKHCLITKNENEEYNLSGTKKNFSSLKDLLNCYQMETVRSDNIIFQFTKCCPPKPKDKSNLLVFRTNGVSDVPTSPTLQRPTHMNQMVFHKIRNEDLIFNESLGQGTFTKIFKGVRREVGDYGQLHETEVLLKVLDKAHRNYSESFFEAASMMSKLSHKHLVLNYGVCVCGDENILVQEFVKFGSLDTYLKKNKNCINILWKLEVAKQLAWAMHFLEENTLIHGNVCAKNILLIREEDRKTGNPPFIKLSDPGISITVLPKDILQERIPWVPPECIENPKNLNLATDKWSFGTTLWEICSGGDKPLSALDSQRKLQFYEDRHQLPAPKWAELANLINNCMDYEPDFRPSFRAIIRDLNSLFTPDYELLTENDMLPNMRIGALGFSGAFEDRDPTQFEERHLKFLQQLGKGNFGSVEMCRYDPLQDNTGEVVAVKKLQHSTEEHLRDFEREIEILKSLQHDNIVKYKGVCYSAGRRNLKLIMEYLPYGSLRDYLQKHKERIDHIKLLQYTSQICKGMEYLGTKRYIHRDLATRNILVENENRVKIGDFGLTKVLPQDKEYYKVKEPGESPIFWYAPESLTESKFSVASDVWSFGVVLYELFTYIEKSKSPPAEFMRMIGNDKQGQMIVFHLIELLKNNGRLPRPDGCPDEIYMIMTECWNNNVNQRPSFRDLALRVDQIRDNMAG

residual activity [7] [%] | residual activity [9] [%] | SMILES | Activity (HEL [1]) | Activity (Bone marrow cell [2]) | Activity (HEL [3]) | Activity (HEL [4]) | Activity (HEL [5]) | growth inhibition (GI) (HEL [6]) | Activity (Bone marrow cell [8]) | Activity (HEL [10]) | Activity (Bone marrow cell [11]) | Activity (HEL [12]) | Activity (HEL [13]) | Activity (HEL [14]) | Activity (Bone marrow cell [15]) | Activity (HEL [16]) | further results
104 | 98.4 | C/C(=C(/C)c1ccc(CN(C)C)c(O)c1)c1ccc(CN(C)C)c(O)c1 | Active | Active | Active | Active | Active | Active | Active | inactive | Active | Active | Active | inactive | Active | Active | 
93.3 | 94.4 | CN(C)Cc1ccc(/C=C/c2ccc(CN(C)C)c(O)c2)cc1O | inactive |  | inactive |  |  | Active |  | inactive | Active | inactive |  | inactive |  |  | growth inhibition (GI) (BaF3 [17]): Active
89.1 | 89.1 | C/C(=C(/C)c1ccc(O)c(CN(C)C)c1)c1ccc(O)c(CN(C)C)c1 | Active | Active | inactive |  |  | Active |  | inactive | Active | Active |  | inactive |  |  | 
71.5 | 44.2 | CN(C)Cc1cc(/C=C/c2ccc(O)c(CN(C)C)c2)ccc1O | Active | Active | Active | Active | Active |  | Active | inactive | Active | Active | Active | inactive | Active | Active | Activity (HEL [18]): Active; growth inhibition (GI) (BaF3 [19]): Dose-dependent effect; growth inhibition (GI) (HEL [20]): Active; growth inhibition (GI) (HEL [21]): Dose-dependent effect; growth inhibition (GI) (BaF3 [22]): tde; Activity (HEL [23]): Active; inhibition of growth at 0.85 µM (HEL [24]): 50%; inhibition [25]: Active; growth inhibition (GI) (HEL [26]): tde
